According to ChEMBL document CHEMBL1145590, “Discovery and initial SAR of arylsulfonylpiperazine inhibitors of 11beta-hydroxysteroid dehydrogenase type 1 (11beta-HSD1)” (Bioorg Med Chem Lett, 2008):

What was measured:
[1] = biological target: 11-beta-hydroxysteroid dehydrogenase 1 (Mus musculus, UniProt P50172); assay: Inhibition of mouse recombinant 11beta-HSD1 assessed as conversion of [3H]cortisone to [3H]cortisol by SPA assay
[2] = biological target: T1, 11-beta-hydroxysteroid dehydrogenase 1 (Homo sapiens, UniProt P28845)
[3] = biological target: T1, 11-beta-hydroxysteroid dehydrogenase 1; remark: listed apart in the source
[4] = Metabolic stability in human liver microsomes after 10 mins; assay type: ADME, Microsome; conditions: read-out: Stability
Summary of the method: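 Test compound incubated with human liver microsomes. Percent parent remaining measured at 10 min.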

[5] = Clearance in rat; assay type: ADME, organism-based; conditions: in vivo
[6] = Oral bioavailability in rat; assay type: ADME, organism-based; conditions: in vivo
[7] = biological target: T2, 11-beta-hydroxysteroid dehydrogenase type 2 (Homo sapiens, UniProt P80365); assay: Inhibition of 11beta-HSD2
T2 sequence (P80365 whole entry): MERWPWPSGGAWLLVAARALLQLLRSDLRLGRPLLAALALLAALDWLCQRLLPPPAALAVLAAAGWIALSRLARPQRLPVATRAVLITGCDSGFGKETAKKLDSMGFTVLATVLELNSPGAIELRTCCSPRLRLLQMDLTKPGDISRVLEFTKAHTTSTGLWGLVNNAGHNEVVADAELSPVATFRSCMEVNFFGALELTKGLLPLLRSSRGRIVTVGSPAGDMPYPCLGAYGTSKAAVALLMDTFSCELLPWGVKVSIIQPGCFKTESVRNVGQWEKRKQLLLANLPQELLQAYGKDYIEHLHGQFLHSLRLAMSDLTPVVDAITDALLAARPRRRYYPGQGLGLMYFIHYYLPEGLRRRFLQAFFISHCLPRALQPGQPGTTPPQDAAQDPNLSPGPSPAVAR

11-beta-hydroxysteroid dehydrogenase 1 (Mus musculus, UniProt P50172), sequence (P50172 whole entry): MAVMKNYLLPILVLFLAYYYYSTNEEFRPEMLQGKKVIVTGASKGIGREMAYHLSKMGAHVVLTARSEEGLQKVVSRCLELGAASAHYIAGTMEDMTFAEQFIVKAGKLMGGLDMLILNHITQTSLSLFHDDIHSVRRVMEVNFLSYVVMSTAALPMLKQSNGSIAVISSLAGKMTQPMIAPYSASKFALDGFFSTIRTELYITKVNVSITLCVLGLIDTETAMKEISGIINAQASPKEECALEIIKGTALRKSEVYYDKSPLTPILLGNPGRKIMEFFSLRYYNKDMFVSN
T1 sequence (P28845 whole entry): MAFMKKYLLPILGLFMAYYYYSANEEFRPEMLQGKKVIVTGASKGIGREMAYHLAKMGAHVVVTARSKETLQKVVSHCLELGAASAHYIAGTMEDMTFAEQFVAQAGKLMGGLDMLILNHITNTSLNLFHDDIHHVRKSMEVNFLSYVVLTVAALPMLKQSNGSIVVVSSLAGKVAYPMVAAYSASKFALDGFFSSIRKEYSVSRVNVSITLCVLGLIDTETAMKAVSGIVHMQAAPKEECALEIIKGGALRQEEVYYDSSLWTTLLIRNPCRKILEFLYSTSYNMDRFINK

| SMILES | IC50 [1] [µM] | IC50 [2] [µM] | IC50 [3] [µM] | remaining at 10 min [4] [%] | clearance [5] [mL/min/kg] | bioavailability [6] [%] | IC50 [7] [µM] |
| --- | --- | --- | --- | --- | --- | --- | --- |
| O=S(=O)(c1cccc(C(F)(F)F)c1)N1CCN(c2ncccc2C(F)(F)F)CC1 | 0.053 | 0.064 | > 1 |  |  |  |  |
| COc1ccc(S(=O)(=O)N2CCN(c3ncccc3C(F)(F)F)CC2)cc1 | 0.032 | 0.019 | 0.456 |  |  |  |  |
| Cc1ccc(S(=O)(=O)N2CCN(c3ncccc3Cl)CC2)cc1 | 0.146 | 0.117 | > 1 |  |  |  |  |
| O=S(=O)(c1ccccc1)N1CCN(c2ncccc2C(F)(F)F)CC1 | 0.122 | 0.045 | 0.724 |  |  |  |  |
| O=C(c1ccccc1)N1CCN(c2ncccc2C(F)(F)F)CC1 | > 1 | 0.262 | > 1 |  |  |  |  |
| FC(F)(F)c1cccnc1N1CCN(Cc2ccccc2)CC1 | > 1 | 0.55 | 1.93 |  |  |  |  |
| CCc1ccc(S(=O)(=O)N2CCN(c3ncccc3C(F)(F)F)CC2)cc1 | 0.053 | 0.018 | 0.51 |  |  |  |  |
| Cc1ccc(S(=O)(=O)N2CCN(c3ncccc3C)CC2)cc1 | 0.24 | 0.152 | > 1 |  |  |  |  |
| CCC1CN(c2ncccc2C(F)(F)F)CCN1S(=O)(=O)c1ccc(C(C)(C)C)cc1 (stereo not given) | 0.006 | 0.017 | > 1 |  |  |  |  |
| C[C@@H]1CN(c2ncccc2C(F)(F)F)CCN1S(=O)(=O)c1ccc(C(C)(C)C)cc1 | 0.004 | 0.011 | 0.762 |  |  |  |  |
| O=S(=O)(c1cccc2ccccc12)N1CCN(c2ncccc2C(F)(F)F)CC1 | 0.08 | 0.013 | 0.329 |  |  |  |  |
| N#Cc1ccc(S(=O)(=O)N2CCN(c3ncccc3C(F)(F)F)CC2)cc1 | 0.546 | 0.05 | 0.978 |  |  |  |  |
| C[C@H]1CN(c2ncccc2C(F)(F)F)CCN1S(=O)(=O)c1ccc(C(C)(C)C)cc1 | 0.017 | 0.009 | 0.569 |  |  |  |  |
| CC(C)(C)c1ccc(S(=O)(=O)N2CCN(c3ccc([N+](=O)[O-])cc3)CC2)cc1 | 0.161 | 0.01 | 0.247 | 90 | 16.7 | 7 |  |
| CC(C)(C)c1ccc(S(=O)(=O)N2CCN(c3ccccc3F)CC2)cc1 | 0.098 | 0.106 | > 1 |  |  |  |  |

The next lines start with the values.

| IC50 [1] [µM] | IC50 [2] [µM] | IC50 [3] [µM] | remaining at 10 min [4] [%] | clearance [5] [mL/min/kg] | bioavailability [6] [%] | IC50 [7] [µM] | SMILES |
| --- | --- | --- | --- | --- | --- | --- | --- |
| > 1 | > 1 | > 1 |  |  |  |  | Cc1ccc(S(=O)(=O)N2CCN(c3ccccn3)CC2)cc1 |
|  |  |  | 61 |  |  |  | CC(C)(C)c1ccc(S(=O)(=O)N2CCN(c3ncccc3C(F)(F)F)CC2)cc1 |
| 0.004 | 0.009 | 0.632 |  |  |  |  | CC1CN(c2ncccc2C(F)(F)F)CCN1S(=O)(=O)c1ccc(C(C)(C)C)cc1 (stereo not given) |
| 0.011 |  |  |  |  |  |  | O=S(=O)(c1ccc2ccccc2c1)N1CCN(c2ncccc2C(F)(F)F)CC1 |
| 0.311 | 0.037 | 0.922 |  |  |  |  | O=[N+]([O-])c1ccc(S(=O)(=O)N2CCN(c3ncccc3C(F)(F)F)CC2)cc1 |
|  | 0.628 | > 1 |  |  |  |  | Cc1ccc(S(=O)(=O)N2CCN(c3ncccc3C#N)CC2)cc1 |
| 0.032 | 0.016 | 0.461 |  |  |  | > 10 | Cc1ccc(S(=O)(=O)N2CCN(c3ncccc3C(F)(F)F)CC2)cc1 |
